26 molecules from ChEMBL document CHEMBL3351386, “Multidrug resistance (MDR) reversers: High activity and efficacy in a series of asymmetrical N,N-bis(alkanol)amine aryl esters” (Eur J Med Chem, 2014) can be followed below.

Common to all, as to type: cell-based
A short description of series [1]: Modulatory activity at P-gp in human K562/DOX cells assessed as increase in nuclear concentration of pirarubicin by spectrofluorometric assay. Particulars: K562/Adr, read-out: I50.
Series [2] deals with K562. Kind of series: Intrinsic cytotoxicity against human K562 cells at 0.1 to 3 uM after 72 hrs by MTT assay. The conditions noted are these: k562, 72 h. The method in brief: (§1)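 K562 parental and P-gp-overexpressing K562/DOX cells, exponential phase (3 × 10⁵ cells/mL), seeded at 3000 cells/well. Test compounds alone at 0.1, 1.0 or 3.0 µM, without doxorubicin. Incubated 37 °C, 5% CO₂, 72 h. MTT added, further 3 h incubation, formazan crystals inspected microscopically.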
Background: Formazan colour is commonly taken as a measure of viable cells.

Series [3] concerns K562. The series is described as follows: Intrinsic cytotoxicity against doxorubicin-resistant human K562 cells at 3 uM after 72 hrs by MTT assay. The conditions noted are these: k562, 72 h. The method in brief:
as §1

Series [4] deals with ATP-dependent translocase ABCB1 (Homo sapiens, UniProt P08183). The series is described as follows: Modulatory activity at P-gp in doxorubicin-resistant human K562 cells assessed as MDR-reversing activity by measuring doxorubicin-induced cell mortality after 72 hrs by MTT assay relative to untreated control. The conditions noted are these: k562, 72 h. In short, it runs like this:
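K562/DOX (P-gp-overexpressing, doxorubicin-resistant) cells in exponential growth were seeded at 3000 cells/well. Doxorubicin was given alone or with modulator at 0.1, 1.0 or 3.0 µM, and incubated 72 h at 37 °C in 5% CO2. Viability was read by MTT with a further 3 h incubation. Reversal fold is the doxorubicin IC50 without modulator divided by the IC50 with modulator. Values are the mean of ≥3 determinations, each with quadruplicate cultures.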

Sequence of ATP-dependent translocase ABCB1 (P08183 whole entry): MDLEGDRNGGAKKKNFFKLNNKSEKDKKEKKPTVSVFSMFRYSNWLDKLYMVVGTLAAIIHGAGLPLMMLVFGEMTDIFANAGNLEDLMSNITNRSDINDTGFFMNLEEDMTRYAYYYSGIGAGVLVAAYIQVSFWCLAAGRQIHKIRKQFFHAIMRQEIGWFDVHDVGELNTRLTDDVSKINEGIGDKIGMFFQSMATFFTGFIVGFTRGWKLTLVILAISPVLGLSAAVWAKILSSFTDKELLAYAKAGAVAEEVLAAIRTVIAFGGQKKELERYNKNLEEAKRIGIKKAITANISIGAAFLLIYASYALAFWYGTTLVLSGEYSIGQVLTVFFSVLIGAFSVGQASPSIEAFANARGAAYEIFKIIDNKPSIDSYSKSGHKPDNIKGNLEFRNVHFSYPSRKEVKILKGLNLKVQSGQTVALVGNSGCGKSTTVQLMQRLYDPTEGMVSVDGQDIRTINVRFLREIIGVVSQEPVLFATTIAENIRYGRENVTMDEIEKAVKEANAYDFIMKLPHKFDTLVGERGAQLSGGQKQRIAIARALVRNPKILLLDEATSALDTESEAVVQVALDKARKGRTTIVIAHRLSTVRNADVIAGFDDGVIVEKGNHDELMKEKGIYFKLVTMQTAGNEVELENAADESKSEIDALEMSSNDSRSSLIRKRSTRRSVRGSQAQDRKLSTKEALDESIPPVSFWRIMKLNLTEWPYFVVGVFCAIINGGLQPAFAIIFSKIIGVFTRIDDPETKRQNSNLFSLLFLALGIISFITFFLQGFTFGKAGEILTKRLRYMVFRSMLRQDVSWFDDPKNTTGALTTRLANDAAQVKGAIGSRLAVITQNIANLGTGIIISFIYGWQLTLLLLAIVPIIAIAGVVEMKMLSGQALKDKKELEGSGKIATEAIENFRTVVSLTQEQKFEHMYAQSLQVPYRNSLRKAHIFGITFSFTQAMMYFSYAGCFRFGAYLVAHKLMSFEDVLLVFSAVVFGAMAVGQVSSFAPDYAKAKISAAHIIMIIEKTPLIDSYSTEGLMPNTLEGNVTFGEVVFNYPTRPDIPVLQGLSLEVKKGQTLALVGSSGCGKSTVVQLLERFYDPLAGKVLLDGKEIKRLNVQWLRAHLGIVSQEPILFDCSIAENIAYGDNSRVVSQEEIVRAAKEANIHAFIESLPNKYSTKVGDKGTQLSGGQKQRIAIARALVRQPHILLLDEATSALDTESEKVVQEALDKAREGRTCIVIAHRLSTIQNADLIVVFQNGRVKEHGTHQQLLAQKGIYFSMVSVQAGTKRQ

Consider `C=C[C@@H]1CN2CC[C@H]1C[C@H]2[C@H](OCC(=O)OCCCCCN(C)CCCCCOC(=O)/C=C/c1cc(OC)c(OC)c(OC)c1)c1ccnc2ccc(OC)cc12`, for which, in series [1], the IC50 was 3430 nM.
The same measure, in the same setting: the figure for `C=C[C@@H]1CN2CC[C@H]1C[C@H]2[C@H](OCC(=O)OCCCN(C)CCCOC(=O)/C=C/c1cc(OC)c(OC)c(OC)c1)c1ccnc2ccc(OC)cc12` is 5060 nM; for `C=C[C@@H]1CN2CC[C@H]1C[C@H]2[C@@H](OCC(=O)OCCCN(C)CCCOC(=O)/C=C/c1cc(OC)c(OC)c(OC)c1)c1ccnc2ccc(OC)cc12` it is 4790 nM; for `COc1ccc2nccc(C(=O)OCCCN(C)CCCOC(=O)/C=C/c3cc(OC)c(OC)c(OC)c3)c2c1` it is 880 nM.
Same read-out and setting: the figure for `COc1cc(/C=C/C(=O)OCCCN(C)CCCOC(=O)C2c3ccccc3-c3ccccc32)cc(OC)c1OC` is 500 nM.
The same measure, in the same setting: the figure for `COc1cc(C#CC(=O)OCCCN(C)CCCOC(=O)c2cc(OC)c(OC)c(OC)c2)cc(OC)c1OC` is 1000 nM; for `COc1cc(C#CC(=O)OCCCN(C)CCCOC(=O)c2c3ccccc3cc3ccccc23)cc(OC)c1OC` it is 700 nM; for `C=C[C@@H]1CN2CC[C@H]1C[C@H]2[C@@H](OCC(=O)OCCCCCN(C)CCCCCOC(=O)/C=C/c1cc(OC)c(OC)c(OC)c1)c1ccnc2ccc(OC)cc12` it is 2650 nM.
For the molecule `COc1ccc2nccc(C(=O)OCCCCCN(C)CCCCCOC(=O)/C=C/c3cc(OC)c(OC)c(OC)c3)c2c1`, the IC50 in series [1] is 750 nM.
Same read-out and setting: the same measure for `COc1cc(C#CC(=O)OCCCCCN(C)CCCCCOC(=O)c2cc(OC)c(OC)c(OC)c2)cc(OC)c1OC`: 290 nM.
On the same count and under the same terms, the same measure for `COc1cc(C#CC(=O)OCCCCCN(C)CCCCCOC(=O)c2c3ccccc3cc3ccccc23)cc(OC)c1OC`: 340 nM; for `COc1cc(/C=C/C(=O)OCCCN(C)CCCCCOC(=O)c2cc(OC)c(OC)c(OC)c2)cc(OC)c1OC`: 270 nM; for `COc1cc(/C=C/C(=O)OCCCCCN(C)CCCOC(=O)c2cc(OC)c(OC)c(OC)c2)cc(OC)c1OC`: 120 nM.
Take `COc1cc(/C=C/C(=O)OCCCCN(C)CCCCOC(=O)c2cc(OC)c(OC)c(OC)c2)cc(OC)c1OC`: the IC50 in series [1] came to 1530 nM.
Turning to `COc1cc(/C=C/C(=O)OCCCN(C)CCCCCOC(=O)c2c3ccccc3cc3ccccc23)cc(OC)c1OC`, the Activity entry in the series with K562 [2] is “Non-toxic”; with K562 [3] it was “<= 20%”. For the same molecule, the IC50 in series [1] stood at 40 nM.
With `COc1cc(/C=C/C(=O)OCCCCCN(C)CCCOC(=O)c2c3ccccc3cc3ccccc23)cc(OC)c1OC`, the Activity result is “Non-toxic” in the series on K562 [2] and “<= 20%” with K562 [3]. For the same molecule, the mortality (usually the share of the test organisms that died) in series [4] is 100%. For the same molecule, the IC50 in series [1] worked out at 40 nM.
The like results for `COc1cc(/C=C/C(=O)OCCCCN(C)CCCCOC(=O)c2c3ccccc3cc3ccccc23)cc(OC)c1OC` were, in that order, “Non-toxic”, “<= 20%”, 100% and 70 nM.
Take `COc1cc(C#CC(=O)OCCCN(C)CCCCCOC(=O)c2cc(OC)c(OC)c(OC)c2)cc(OC)c1OC`: the IC50 in series [1] is 260 nM.
Same read-out and setting: the same measure for `COc1cc(C#CC(=O)OCCCCCN(C)CCCOC(=O)c2cc(OC)c(OC)c(OC)c2)cc(OC)c1OC`: 310 nM.
Consider `COc1cc(C#CC(=O)OCCCCN(C)CCCCOC(=O)c2cc(OC)c(OC)c(OC)c2)cc(OC)c1OC`, for which the IC50 in series [1] was 1030 nM.
The same measure, in the same setting: the same measure for `COc1cc(C#CC(=O)OCCCN(C)CCCCCOC(=O)c2c3ccccc3cc3ccccc23)cc(OC)c1OC`: 110 nM.
On the same count and under the same terms, the figure for `COc1cc(C#CC(=O)OCCCCCN(C)CCCOC(=O)c2c3ccccc3cc3ccccc23)cc(OC)c1OC` is 100 nM; for `COc1cc(C#CC(=O)OCCCCN(C)CCCCOC(=O)c2c3ccccc3cc3ccccc23)cc(OC)c1OC` it is 100 nM; for `COc1cc(/C=C/C(=O)OCCCCCN(C)CCCOC(=O)C2c3ccccc3-c3ccccc32)cc(OC)c1OC` it is 190 nM.
Regarding `COc1cc(/C=C/C(=O)OCCCN(C)CCCCCOC(=O)C2c3ccccc3-c3ccccc32)cc(OC)c1OC`, in series [1], the IC50 was found to be 350 nM.
Still for that read-out and setting: the figure for `COc1cc(/C=C/C(=O)OCCCCN(C)CCCCOC(=O)C2c3ccccc3-c3ccccc32)cc(OC)c1OC` is 110 nM.
